Laboratory results as given in ChEMBL document CHEMBL4811254, “Beyond Basicity: Discovery of Nonbasic DENV-2 Protease Inhibitors with Potent Activity in Cell Culture” (J Med Chem, 2021).
Activity calls are given as the source filed them.

How the values were obtained:
dengue virus type 2 [1] = experiment: (§1) Antiviral activity against DENV2 infected in human Huh7 cells assessed as reduction in virus titer in cell supernatant by measuring inhibition of plaque formation using VeroE6 cells at 12.5 uM preincubated with viral infected Huh7 cells for 48 hrs and measured following infection of VeroE6 cells with supernatants for 7 days by plaque assay based crystal violet staining analysis; type: functional; settings: Huh-7, 216 h, time 9 day
Procedure, shortened: (§2)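 Huh-7 cells seeded at 1 × 10⁴/well and incubated overnight. Infected with DENV-2 at MOI 1 for 2 h, then medium changed and compound added. […] Pooled supernatants titred by plaque assay on VeroE6 cells: 10⁻¹ to 10⁻⁶ dilutions, 1 h infection, 7 days, formaldehyde fix, crystal violet.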

Huh-7 = experiment: Cytotoxicity against human Huh-7 cells assessed as reduction in cell viability at 12.5 uM incubated for 48 hrs by CellTiter-Blue assay; type: cell-based; settings: huh-7, 48 h
Procedure, shortened: (§3)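 Viability by CellTiter-Blue in HeLa or Huh-7 cells exposed to compound dilutions. Plates run in parallel with the reporter assay (HeLa) or the virus titer assay (Huh-7).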

Genome polyprotein [2] = molecular target: T1, Genome polyprotein (dengue virus type 2, UniProt P29990); experiment: Competitive inhibition of DENV2 NS2B-NS3 protease expressed in Escherichia coli BL21 lambda(DE3) using FRET substrate preincubated with enzyme for 15 mins followed by varying concentrations of substrate addition for 15 mins by Cheng-Prusoff plot analysis
[3] = Stability of the compound assessed as bovine pancreas trypsin-mediated parent compound depletion at 0.1 mg/ml incubated for 120 mins by HPLC analysis; type: ADME, Bos taurus; settings: cattle; for metabolised at 2 h, 0.1 mg/ml: bovine pancreas trypsin, read-out: Drug degradation; for Stabilty: isolated protein, 2 h
Procedure, shortened: (§4)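 Compound incubated with α-chymotrypsin or bovine trypsin in buffer for 120 min at 37 °C; parent compound depletion monitored.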

[4] = Cytotoxicity against human HeLa cells assessed as reduction in cell viability incubated for 24 hrs by CellTiter-Blue assay; type: cell-based; procedure, shortened: as §3
[5] = Passive membrane permeability of the compound in phosphate buffered saline at 200 uM incubated for 5 hrs by PAMPA assay based HPLC analysis; type: ADME; settings: PAMPA, read-out: permeability
Procedure, shortened: (§5)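 Precoated trilayer PAMPA, 5 h incubation. Acceptor and donor concentrations measured after 5 h. Permeability and mass retention calculated by a literature method.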

Trypsin (Homo sapiens) = Trypsin (Homo sapiens) (UniProt P07477+P07478+P35030); experiment: Inhibition of trypsin (unknown origin) using Boc-Val-Pro-Arg-AMC as substrate at 50 uM preincubated with enzyme for 15 mins followed by substrate addition and measured for 15 mins by fluorimetric assay; type: protein assay; settings: time 30.0 min
Genome polyprotein [6] = molecular target: T1, Genome polyprotein; experiment: Inhibition of NS2B-NS3 protease in DENV2proHeLa system assessed as inhibition of luciferase signal incubated for 24 hrs by luciferase reporter gene assay; type: cell-based, HeLa
Procedure, shortened: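 HeLa cells stably carrying the reporter system, 2 × 10⁴ per well, given inhibitor at seeding and held 24 h at 37 °C. Cells lysed 15 min at room temperature. Luciferase read for 5 s after injecting coelenterazine (2.75 μM in PBS). Triplicate wells per concentration; percent inhibition taken against untreated cells. EC50/EC90 from 4-parameter dose-response fit, background from cell-free wells subtracted.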

[7] = Stability of the compound assessed as bovine pancreas alphachymotrypsin-mediated parent compound depletion by measuring parent compound remaining at 0.1 mg/ml incubated for 120 mins by HPLC analysis; type: ADME, Bos taurus; settings: cattle, bovine pancreas alpha-chymotrypsin, read-out: Stabilty; procedure, shortened: as §4
[8] = molecular target: Genome polyprotein (dengue virus type 2) (UniProt P29990); experiment: Inhibition of DENV2 NS2B-NS3 protease expressed in Escherichia coli BL21 lambda(DE3) using FRET substrate preincubated with enzyme for 15 mins in presence of detergent CHAPS followed by substrate addition for 15 mins by fluorescence based analysis; settings: time 30.0 min
[9] = molecular target: Prothrombin (Homo sapiens) (UniProt P00734); experiment: Inhibition of thrombin in human plasma using Boc-Val-Pro-Arg-AMC as substrate at 25 uM preincubated with enzyme for 15 mins followed by substrate addition and measured for 15 mins by fluorimetric assay; type: cell-free; settings: time 30.0 min
[10] = Passive membrane permeability of the compound in phosphate buffered saline assessed as concentration of the compound in donor plate at 200 uM incubated for 5 hrs by PAMPA assay based HPLC analysis; type: ADME; procedure, shortened: as §5
dengue virus type 2 [11] = experiment: as §1, with “cells” for “cells at 12.5 uM”; type: functional, organism-based, Huh-7; settings: for EC50: Huh-7; for EC90: Huh-7, 216 h, time 9 day; procedure, shortened: as §2
[12] = Passive membrane permeability of the compound in phosphate buffered saline assessed as concentration of the compound in acceptor plate at 200 uM incubated for 5 hrs by PAMPA assay based HPLC analysis; type: ADME; procedure, shortened: as §5
[13] = Passive membrane permeability of the compound in phosphate buffered saline assessed as mass retention of the compound at 200 uM incubated for 5 hrs by PAMPA assay based HPLC analysis; type: ADME; procedure, shortened: as §5
[14] = molecular target: Genome polyprotein (dengue virus type 2) (UniProt P29990); experiment: Inhibition of NS2B-NS3 protease in DENV2proHeLa system assessed as inhibition of luciferase signal at 12.5 uM incubated for 24 hrs by luciferase reporter gene assay; type: cell-based; settings: HeLa
Procedure, shortened: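 Stable DENV2proHeLa cells seeded at 2 × 10⁴/well and dosed immediately, then incubated 24 h at 37 °C. Cells lysed 15 min at room temperature. Luciferase read with coelenterazine (2.75 μM in PBS) injection, luminescence 5 s. Triplicates; percent inhibition calculated relative to untreated control; background from cell-free wells.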

[15] = molecular target: Genome polyprotein (West Nile virus) (UniProt P06935); experiment: Inhibition of WNV NS2B-NS3 protease expressed in Escherichia coli BL21 lambda(DE3) using FRET substrate preincubated with enzyme for 15 mins in presence of detergent CHAPS followed by substrate addition for 15 mins by fluorescence based analysis; settings: time 30.0 min
Sequence of Genome polyprotein (West Nile virus) (P06935 whole entry): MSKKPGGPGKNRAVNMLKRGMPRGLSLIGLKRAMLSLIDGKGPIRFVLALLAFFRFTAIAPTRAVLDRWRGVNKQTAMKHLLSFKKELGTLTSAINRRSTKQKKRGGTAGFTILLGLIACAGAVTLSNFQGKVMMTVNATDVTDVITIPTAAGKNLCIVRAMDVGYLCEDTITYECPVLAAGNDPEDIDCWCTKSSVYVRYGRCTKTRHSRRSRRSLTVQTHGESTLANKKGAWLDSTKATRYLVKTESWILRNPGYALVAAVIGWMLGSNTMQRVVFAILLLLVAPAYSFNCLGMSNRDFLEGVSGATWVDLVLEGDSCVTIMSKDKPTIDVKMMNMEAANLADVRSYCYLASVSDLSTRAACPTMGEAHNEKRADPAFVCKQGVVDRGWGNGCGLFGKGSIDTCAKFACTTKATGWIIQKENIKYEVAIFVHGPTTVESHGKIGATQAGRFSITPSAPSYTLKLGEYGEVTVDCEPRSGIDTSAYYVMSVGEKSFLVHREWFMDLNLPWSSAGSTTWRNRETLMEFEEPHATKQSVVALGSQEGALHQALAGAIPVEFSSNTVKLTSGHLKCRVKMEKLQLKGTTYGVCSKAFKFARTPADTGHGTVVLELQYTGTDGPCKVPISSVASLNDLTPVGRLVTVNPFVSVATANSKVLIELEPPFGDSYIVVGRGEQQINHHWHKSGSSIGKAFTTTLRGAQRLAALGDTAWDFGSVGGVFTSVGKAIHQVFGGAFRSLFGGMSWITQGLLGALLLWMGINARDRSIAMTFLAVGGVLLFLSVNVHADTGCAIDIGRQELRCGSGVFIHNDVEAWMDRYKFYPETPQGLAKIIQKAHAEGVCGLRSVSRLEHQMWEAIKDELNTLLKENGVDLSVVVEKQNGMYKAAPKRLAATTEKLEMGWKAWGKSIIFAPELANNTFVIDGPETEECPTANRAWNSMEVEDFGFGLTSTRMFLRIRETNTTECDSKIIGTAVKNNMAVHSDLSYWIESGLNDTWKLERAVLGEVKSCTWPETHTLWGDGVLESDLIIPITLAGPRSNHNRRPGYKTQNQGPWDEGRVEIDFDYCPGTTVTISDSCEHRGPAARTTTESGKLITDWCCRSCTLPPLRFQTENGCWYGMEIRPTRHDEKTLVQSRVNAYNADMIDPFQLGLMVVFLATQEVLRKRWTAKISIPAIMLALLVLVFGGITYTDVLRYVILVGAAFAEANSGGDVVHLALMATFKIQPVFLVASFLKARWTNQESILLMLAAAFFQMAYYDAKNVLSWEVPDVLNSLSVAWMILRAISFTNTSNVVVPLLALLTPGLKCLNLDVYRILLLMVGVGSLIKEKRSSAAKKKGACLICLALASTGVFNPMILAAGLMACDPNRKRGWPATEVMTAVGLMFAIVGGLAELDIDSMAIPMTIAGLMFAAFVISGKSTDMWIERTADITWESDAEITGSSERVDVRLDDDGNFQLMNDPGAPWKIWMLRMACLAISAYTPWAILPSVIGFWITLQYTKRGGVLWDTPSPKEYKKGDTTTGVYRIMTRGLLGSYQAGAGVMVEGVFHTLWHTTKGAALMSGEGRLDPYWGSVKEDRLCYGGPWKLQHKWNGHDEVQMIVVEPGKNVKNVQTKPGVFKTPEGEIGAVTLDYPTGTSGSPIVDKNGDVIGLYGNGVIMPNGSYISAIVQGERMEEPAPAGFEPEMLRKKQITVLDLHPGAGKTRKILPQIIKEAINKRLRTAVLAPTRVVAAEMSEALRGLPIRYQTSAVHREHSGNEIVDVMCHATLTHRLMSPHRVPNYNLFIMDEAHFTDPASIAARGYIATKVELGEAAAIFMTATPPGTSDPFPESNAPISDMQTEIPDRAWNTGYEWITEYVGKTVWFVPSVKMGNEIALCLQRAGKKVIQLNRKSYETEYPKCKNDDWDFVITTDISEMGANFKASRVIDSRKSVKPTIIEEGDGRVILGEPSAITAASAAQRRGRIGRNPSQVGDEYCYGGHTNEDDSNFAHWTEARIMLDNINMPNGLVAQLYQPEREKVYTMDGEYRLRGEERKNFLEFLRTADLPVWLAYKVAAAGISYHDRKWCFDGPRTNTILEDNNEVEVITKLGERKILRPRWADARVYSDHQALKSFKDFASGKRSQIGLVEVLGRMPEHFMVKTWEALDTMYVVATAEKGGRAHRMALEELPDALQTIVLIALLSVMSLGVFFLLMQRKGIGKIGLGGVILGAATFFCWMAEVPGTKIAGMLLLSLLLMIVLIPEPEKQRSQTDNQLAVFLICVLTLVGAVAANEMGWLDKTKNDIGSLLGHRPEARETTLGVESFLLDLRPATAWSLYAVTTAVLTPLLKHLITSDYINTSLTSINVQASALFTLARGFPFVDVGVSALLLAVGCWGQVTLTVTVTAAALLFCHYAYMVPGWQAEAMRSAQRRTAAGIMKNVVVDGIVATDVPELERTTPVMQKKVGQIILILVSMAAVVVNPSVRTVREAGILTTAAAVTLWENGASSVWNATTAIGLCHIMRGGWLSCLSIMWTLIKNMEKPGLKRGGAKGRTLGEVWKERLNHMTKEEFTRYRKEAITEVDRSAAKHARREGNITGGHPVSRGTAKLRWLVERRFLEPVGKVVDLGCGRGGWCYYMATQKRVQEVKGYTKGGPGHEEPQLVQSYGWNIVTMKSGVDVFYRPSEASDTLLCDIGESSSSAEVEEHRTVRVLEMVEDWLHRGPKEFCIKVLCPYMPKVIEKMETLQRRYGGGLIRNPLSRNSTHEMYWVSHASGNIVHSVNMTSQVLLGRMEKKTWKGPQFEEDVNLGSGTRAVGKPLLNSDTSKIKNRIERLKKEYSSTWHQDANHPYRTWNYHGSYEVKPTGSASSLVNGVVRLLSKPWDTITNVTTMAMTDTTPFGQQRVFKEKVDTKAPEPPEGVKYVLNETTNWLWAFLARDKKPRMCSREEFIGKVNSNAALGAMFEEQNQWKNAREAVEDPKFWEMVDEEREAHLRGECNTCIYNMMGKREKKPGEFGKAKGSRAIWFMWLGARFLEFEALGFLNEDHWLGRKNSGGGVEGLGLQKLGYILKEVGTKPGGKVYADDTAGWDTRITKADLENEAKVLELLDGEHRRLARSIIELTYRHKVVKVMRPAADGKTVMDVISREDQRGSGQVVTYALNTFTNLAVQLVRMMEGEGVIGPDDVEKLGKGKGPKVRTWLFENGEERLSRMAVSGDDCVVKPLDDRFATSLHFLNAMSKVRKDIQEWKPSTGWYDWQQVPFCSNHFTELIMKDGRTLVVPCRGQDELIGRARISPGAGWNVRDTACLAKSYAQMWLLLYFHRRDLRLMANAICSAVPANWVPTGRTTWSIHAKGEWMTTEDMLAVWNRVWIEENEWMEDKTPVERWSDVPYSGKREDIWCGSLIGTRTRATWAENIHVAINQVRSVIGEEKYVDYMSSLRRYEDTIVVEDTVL

Genome polyprotein [16] = molecular target: T1, Genome polyprotein; experiment: Competitive inhibition of DENV2 NS2B-NS3 protease expressed in Escherichia coli BL21 lambda(DE3) using FRET substrate preincubated with enzyme for 15 mins followed by substrate addition for 15 mins by Michaelis-Menten based analysis
[17] = Metabolic stability in Sprague-Dawley rat liver microsomes at 100 uM incubated for 60 mins in presence of NADPH by HPLC analysis; type: ADME, Microsome; settings: 1 h
Procedure, shortened: (§6)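 Rat liver microsomes; samples incubated 60 min at 37 °C, parent compound depletion monitored.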

[18] = molecular target: Genome polyprotein (dengue virus type 2) (UniProt P29990); experiment: Competitive inhibition of DENV2 NS2B-NS3 protease expressed in Escherichia coli BL21 lambda(DE3) assessed as increase in Km without change in Vmax using FRET substrate preincubated with enzyme for 15 mins followed by substrate addition for 15 mins by Michaelis-Menten based analysis; settings: time 30.0 min
[19] = Selectivity index, ratio of CC50 for human HeLa cells to EC50 for inhibition of NS2B-NS3 protease in DENV2proHeLa system; type: toxicity; settings: read-out: Ratio CC50/EC50
[20] = molecular target: Genome polyprotein (dengue virus type 2) (UniProt P29990); experiment: Binding affinity to DENV2 NS2B-NS3 protease expressed in Escherichia coli BL21 lambda(DE3) assessed as quenching of fluorescence of tryptophan residue of the enzyme incubated for 1 hr by tryptophan fluorescence quenching assay; settings: dose 10-50 µM
Procedure, shortened: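 Compound added to isolated DENV-2 protease; tryptophan fluorescence quenching monitored across concentrations. Aprotinin added as active-site competitor to test displacement.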

[21] = molecular target: Genome polyprotein (dengue virus type 2) (UniProt P29990); experiment: Binding affinity to DENV2 NS2B-NS3 protease expressed in Escherichia coli BL21 lambda(DE3) assessed as quenching of fluorescence of tryptophan residue of the enzyme at 50 uM incubated for 1 hr in presence of aprotinin by tryptophan fluorescence quenching assay
[22] = Stability of the compound assessed as bovine pancreas alphachymotrypsin-mediated parent compound depletion at 0.1 mg/ml incubated for 120 mins by HPLC analysis; type: ADME, Bos taurus; settings: cattle, bovine pancreas alpha-chymotrypsin, read-out: Drug degradation; procedure, shortened: as §4
[23] = Half life in Sprague-Dawley rat liver microsomes at 100 uM incubated for 60 mins in presence of NADPH by HPLC analysis; type: ADME, Microsome; procedure, shortened: as §6

Compound	inhibition at 12.5 µM (dengue virus type 2 [1]) [%]	Activity (Huh-7) [%]	Ki (Genome polyprotein [2]) [µM]	metabolised at 2 h, 0.1 mg/ml [3] [%]	CC50 at 24 h [4] [µM]	Papp at 5 h, 200 µM [5] [nm/s]	inhibition (Trypsin (Homo sapiens))	EC50 (Genome polyprotein [6]) [µM]	remaining at 2 h, 0.1 mg/ml [7] [%]	inhibition [8]	inhibition [9]	Activity [10] [µM]	EC50 (dengue virus type 2 [11]) [µM]	EC90 (dengue virus type 2 [11]) [µM]	Activity [12] [µM]	Activity [13] [%]	inhibition [14] [%]	further results
NC(=O)c1cccc(NC(=O)[C@@H](NC(=O)c2ccc(C(=O)c3ccccc3)cc2)c2ccc(OCc3ccccc3)cc2)c1	100	< 20	3.5	25	> 100	18	inactive	0.39	70	Active	inactive	178	1.1	4.6	8.6	8.1	76	
N#Cc1ccc(Oc2ccc(C(=O)N[C@H](C(=O)Nc3cccc(C(N)=O)c3)c3ccc(OCc4ccccc4)cc3)cc2)cc1	88	< 20			> 100	10	inactive	1		Active	inactive	177	0.66	8	4.5	9.9	79	inhibition [15]: Active
NC(=O)c1cccc(NC(=O)[C@@H](NC(=O)c2ccc(-c3ccc(Cl)cc3)cc2)c2ccc(OCc3ccccc3)cc2)c1	100	< 20	6.9	25	> 25	7	inactive	1.2	70	Active	inactive	187	1.6	4.7	3.7	5.5	78	Ki (Genome polyprotein [16]): 4.1 µM; inhibition [15]: Active; Stabilty [17]: Stable; inhibition [18]: Active
NC(=O)c1cccc(NC(=O)[C@@H](NC(=O)c2ccc(Oc3ccc(Cl)cc3)cc2)c2ccc(OCc3ccccc3)cc2)c1					96		inactive	0.58			inactive						86	selectivity ratio [19]: > 140
NC(=O)c1cccc(NC(=O)[C@@H](NC(=O)c2ccc(Oc3ccc(C(F)(F)F)cc3)cc2)c2ccc(OCc3ccccc3)cc2)c1	100	< 20	6.3	25	> 100	14	inactive	1.2	70	Active	inactive	188	0.24	4.8	6.9	3.7	76	Stabilty [17]: Stable
NC(=O)c1ccc(CNC(=O)[C@@H](NC(=O)c2ccc(-c3cccs3)s2)c2ccc(OCc3ccccc3)cc2)cc1					> 100		inactive	6.2			inactive						63	Activity [20]: Active; Activity [21]: inactive
NC(=O)c1cccc(NC(=O)[C@@H](NC(=O)c2ccc(N3CCOCC3)cc2)c2ccc(OCc3ccccc3)cc2)c1	96	< 20			> 100	17	inactive	2.2		Active	inactive	181	0.85	15	8.1	7.1	79	Stabilty [3]: Unstable; metabolised at 2 h, 0.1 mg/ml [22]: 40%; half-life at 100 µM [23]: 27 min
CCCCCC(=O)N[C@H](C(=O)NCc1ccc(NC(=N)N)cc1)c1ccc(OCc2ccccc2)cc1				25						Active								metabolised at 2 h, 0.1 mg/ml [22]: 40%; half-life at 100 µM [23]: 55 min
NC(=O)c1cccc(NC(=O)[C@@H](NC(=O)c2ccc(-c3ccco3)cc2)c2ccc(OCc3ccccc3)cc2)c1	59	< 20			> 50	4.5	inactive	1.7			inactive	169			2.1	15	76	Activity [20]: Active; Activity [21]: inactive
N=C(N)NCCC[C@H](NC(=O)c1ccccc1)C(=O)NC(CCCCN)C(=O)NC(C(N)=O)c1ccc(OCc2ccccc2)cc1 (stereo partly drawn)	50	< 20								Active								Stabilty [3]: Unstable; inhibition [15]: Active
NC(=O)c1cccc(NC(=O)[C@@H](NC(=O)c2ccc(Oc3ccccc3)cc2)c2ccc(OCc3ccccc3)cc2)c1	100	< 20	6.1	25	> 100	22	inactive	0.73	70	Active	inactive	164	0.66	7	9.5	15	83	Ki (Genome polyprotein [16]): 5.2 µM; selectivity ratio [19]: > 140; inhibition [18]: Active
